Screening results deposited in PubChem by several laboratories.
Cl transport mod – KCC2 cotransporter modulators, thallium flux, primary screen, cell-based, HEK293 KCC2, FluoZin-2 fluorescence, MLSMR; actives 2.2% (n = 190,000); B-score of Tl+ flux slope (higher = more flux/activation; lower = inhibition) at 10 µM; KCC2 cells, thallium flux FluoZin-2 fluorescence; Solute carrier family 12 member 5 (Homo sapiens), Q9H2X9;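 active = thallium flux slope and its plate-corrected score both differing from the plate sample mean at a set confidence after two filtering rounds, in either direction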;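 also: slope of fluorescence scaled to starting intensity during 10 to 20 s after thallium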
Redox H2O2 prof – compounds producing H2O2 with reducing agent – biochemical, NIH compound library profiling, artefact control for MLSCN library redox annotation, primary screen | DTT-dependent redox cycling H2O2, phenol red/HRP absorbance; 100% = 100 µM peroxide control, 0% = buffer | actives 0.03% (n = 200,000) | AID 878, 2007 | activation, % at 10 µM;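 active = activation of at least 50% relative to the plate's high and low controls in the primary single-dose screen; inactive = activation below 50%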;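 also: compound incubated with DTT at 0.8 mM final as the reducing agent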
bCat nuc transl – modulators of beta-catenin nuclear translocation, primary screen, imaging, HeLa cells, immunofluorescence, high-content | nuclear translocation activity, % at 5 µM | actives 0.3% (n = 190,000) | AID 1665, 2009;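 active = nuclear translocation activity above 50% at 5 µM, with a well cell count of 50 or more; inconclusive = wells under 50 cells across six images, flagged as toxic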;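 also: per-cell ratio of nuclear to cytoplasmic median beta-catenin stain intensity; plate controls were DMSO negative control for no effect and GSK-3 inhibitor IX positive control for full effect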
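Read-out: Nuclear/cytoplasmic beta-catenin signal ratio, % activation | Assay system: Human HeLa cell line | Times: 24 h compound exposure at 37°C, 5% CO2 | Signal: Fluorescence imaging of beta-catenin antibody stain plus DAPI | Dosing: 5 µM primary, 0.02–20 µM confirmation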
MT stabilizer – microtubule stabilizers in HeLa cells, primary screen, imaging, high-content imaging. HeLa tubulin immunostaining HCS, 24 h; share of cells brighter than vehicle mean+2SD. AID 2205, 2009. % tubulin-high responders, % at 10 µM. actives 0.83% (n = 200,000);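 active = plate Z-score above 3 for both tubulin-high and condensed-nucleus cell shares, with cell loss under 80%, at 10 µM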;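 also: anti alpha tubulin signal scored within the nucleus-defined area of each cell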
ROMK mod – ROMK potassium channel modulators, primary screen, cell-based, thallium flux, MLSMR library. Tet-inducible ROMK, thallium flux fluorescence; actives lie on both sides. B-score at 10 µM. actives 2% (n = 130,000). ATP-sensitive inward rectifier potassium channel 1 (Homo sapiens), P48048;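 active = signal ratio slope over the read window, or its plate-corrected B-score, at least 3 SD from the plate mean, either direction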;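 also: B-score of the F/F0 ratio slope over 7 to 12 s after thallium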
KCC2 sec1 – KCC2 modulators in sodium-free buffer, confirmation, cell-based, HEK293 KCC2, thallium flux, secondary assay. FluoZin2 fluorescence; stronger effect = higher value. shares compounds with Cl transport mod. AID 1713, 2009. normalised thallium flux (F/F0 slope) at 10 µM. actives 15% (n = 3,700);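 active = thallium flux slope above the same plate's solvent-only control mean plus 3 SD; inconclusive = the two replicate wells disagree; inactive = no significant difference from solvent-only control wells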
KCC2 bumet counter – thallium flux persisting under bumetanide in KCC2 cells, confirmation, counter-screen for KCC2 modulator project, cell-based, HEK293 KCC2, FluoZin2, secondary assay 3; shares compounds with Cl transport mod; HEK293-KCC2 + bumetanide/ouabain; stronger effect = higher value; normalized thallium flux at 10 µM; actives 49% (n = 3,700);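 active = thallium entry rate above the same plate's blocked-transporter control wells by more than 3 SD; inconclusive = the two repeat wells disagree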;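 also: raw slope of fluorescence over initial fluorescence between 10 and 20 s after thallium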
KCC2 sec2 – KCC2 modulators without ouabain present, confirmation, cell-based, HEK293 KCC2, thallium flux, FluoZin2, secondary assay 2; shares compounds with Cl transport mod; thallium flux FluoZin2 fluorescence; actives lie on both sides; F/F0 rise rate, 10–20 s post-thallium; normalized thallium flux at 10 µM; actives 23% (n = 3,700);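 active = thallium flux slope more than 3 SD above or below the plate's solvent-only control mean, mostly below; inconclusive = the two repeat wells disagreed; inactive = no significant shift from solvent-only controls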;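 also: raw slope with 0.1% DMSO as baseline and bumetanide as block control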
HEK counter1 – thallium flux modulation in parental HEK cells, confirmation, counter-screen for KCC2 modulator project, cell-based, counterscreen 1 | HEK293 parental cells, thallium flux FluoZin2, ouabain; baseline-ratio fluorescence slope, 10–20 s after thallium | AID 1716, 2009 | actives 46% (n = 3,700) | shares compounds with Cl transport mod | thallium flux rate (normalised fluorescence) at 10 µM;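 active = thallium flux rate significantly above the same plate's solvent-only control wells, beyond their mean plus 3 SD; inconclusive = the two replicate wells gave conflicting results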
KCC2 retest ouab – KCC2 inhibitors and activators, ouabain retest, confirmation, HEK-KCC2 cells; shares compounds with Cl transport mod; HEK293-KCC2, thallium flux FluoZin2 fluorescence; bidirectional: low = inhibitor, high = activator; raw Tl+ flux slope (below DMSO = inhibition, above = activation) at 10 µM; actives 48% (n = 3,700);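 active = thallium flux slope beyond 3 SD from same-plate DMSO control mean in most replicates, usually higher, sometimes lower; inconclusive = repeat tests gave conflicting results; inactive = no significant difference from controls in most replicates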;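 also: slope of initial-normalized fluorescence between seconds 10 and 20 after thallium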
HEK counter2 – native HEK Tl+ uptake effects, second counter-screen – HEK cells, counterscreen 2, counter-screen for KCC2 modulator project, confirmation; AID 1718, 2009; thallium flux slope at 10 µM; shares compounds with Cl transport mod; actives 33% (n = 3,700); HEK293 parental, thallium flux FluoZin-2 fluorescence slope;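 active = thallium flux slope above the same plate's solvent-control mean plus 3 SD in both duplicate wells; inconclusive = duplicate wells that disagreed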;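 also: run without ouabain in cells lacking the KCC2 cotransporter; slope of fluorescence scaled to its starting value between 10 and 20 s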
Starred values were filed as active, the others as inactive; ? = inconclusive; / = not tested or not shown. This is a sample that favours compounds with a hit; in the whole collection about 3.7% have one here.

SMILES	Cl transport mod	Redox H2O2 prof	bCat nuc transl	MT stabilizer	ROMK mod	KCC2 sec1	KCC2 bumet counter	KCC2 sec2	HEK counter1	KCC2 retest ouab	HEK counter2
Cc1ccc(C(=O)Nc2cc(C)c(OCC(=O)N3CCOCC3)c(C)c2)cc1	/	0	-2	1	-0.35	/	/	/	/	/	/
CC(C)CCn1c2ccccc2c2cc(CC(N)=O)ccc21	0	/	2	/	/	/	/	/	/	/	/
Cc1ccc(-c2cc(C(F)F)n3ncc(C(=O)N4CCN5CCCC5C4)c3n2)cc1 (configuration not stated)	-1.3	0	/	4	/	/	/	/	/	/	/
O=S(=O)(c1ccccc1)N1CCN=C1SCc1ccccc1	-3.6*	0	4	1	-1.3	0.0058	?	0.028	0.0068	0.015*	0.0098
COc1cc2c(cc1OC)C(c1cccs1)N(C(=O)c1ccc(S(=O)(=O)N(C)C)cc1)CC2 (configuration not stated)	-0.62	/	-1	/	/	/	/	/	/	/	/
CCOc1ccc(C(=O)N/N=C/c2cc([N+](=O)[O-])cs2)cc1	1.6	-1	0	3	/	/	/	/	/	/	/
O=C(NNC1=C(C(=O)C(F)(F)F)CCC1)c1ccccc1O	-1.9	0	/	3	1.2	/	/	/	/	/	/
COc1ccc(-c2cc(C(=O)N3CCN(Cc4ccccc4)CC3)no2)cc1OC	-3.4*	0	/	5	/	0.017	?	0.022*	0.0077	0.014	0.01
CC(C)(C)C(=O)NNC(=O)c1cc(C(C)(C)C)nn1Cc1ccccc1	0.53	/	0	/	-0.35	/	/	/	/	/	/
O=C(CCCc1c[nH]c2ccccc12)NCc1ccc2c(c1)OCO2	-4.5*	0	-2	1	0.6	0.0068	0.0065	0.028	0.0065	?	0.0098
Cn1c(SCC(=O)NCCN2C(=O)CSC2=O)nc2ccccc2c1=O	6.4*	-1	2	6	/	0.019	0.013*	?	0.012*	0.02	0.017*
NC(=O)c1cnn(C2CCS(=O)(=O)C2)c1 (configuration not stated)	0.53	0	1	1	0.86	/	/	/	/	/	/
Cc1ccc(/C=N/n2c(C3CCCCC3)n[nH]c2=S)s1	7.3*	0	-1	2	1.1	0.011	0.022*	0.033	0.011*	0.027	?
CC1C/C(=N\NC(=O)c2ccc([N+](=O)[O-])cc2)CC(C)(C)C1 (configuration not stated)	5.4*	/	2	/	/	0.01	0.016*	0.029	0.009*	0.027*	?
Cc1ccc2nc(N/C(=N/S(=O)(=O)c3ccc(F)cc3F)c3ccccc3)sc2c1	21*	3	0	3	-1.1	0.016	0.0094*	0.03	0.0096*	0.019	?
O=C(NC(=S)N(CC1CCC1)CC1CCCO1)c1cccc([N+](=O)[O-])c1 (configuration not stated)	99*	0	1	1	/	0.043*	0.089*	0.045*	0.077*	0.075*	0.032*
Cc1nc2[nH]c(=O)c3c(n2n1)NC1=C(C(=O)CC(C)(C)C1)C3c1ccc(F)cc1 (configuration not stated)	/	-1	-1	6	0.27	0.006	0.0046	0.03	0.0068	0.018	0.01
CC(C)Nc1nnc(SC(C)C(=O)Nc2ccc(Cl)cn2)s1 (configuration not stated)	-0.63	-1	-1	3	0.026	/	/	/	/	/	/
COc1ccccc1S(=O)(=O)CC(O)COc1ccc(C#N)cc1 (configuration not stated)	-0.022	0	1	2	0.17	/	/	/	/	/	/
COc1cc(-c2nnc3sc(Cc4ccccc4)nn23)cc(OC)c1OC	-3.2	2	2	5	-0.45	/	/	/	/	/	/
CC(C)CNC(=O)c1ccccc1SCC(=O)NC12CC3CC(CC(C3)C1)C2	-0.092	0	2	2	-0.012	/	/	/	/	/	/
COc1ccc2nc(NNC(=O)C3COc4ccccc4O3)sc2c1 (configuration not stated)	5.1*	0	-3	4	-0.88	0.0086	0.02*	0.033	0.011*	?	0.011
COC(=O)Cc1c(C)c2ccc(OCC(C)=O)c(C)c2oc1=O	1.2	1	1	4	/	/	/	/	/	/	/
Fc1ccccc1NC(=S)NNc1ncc(C(F)(F)F)cc1Cl	6.9*	0	/	2	-1.7	0.0078	0.052*	0.03	0.011*	?	0.01*
CCOC(=O)C1=C(CC)Nc2ccccc2N/C1=N\S(=O)(=O)c1cc(Br)ccc1Br	-4*	0	/	5	1.2	0.0055	?	0.024*	0.0063*	0.015*	?
CCOC(=O)C1=C(C)Nc2nnnn2C1c1cccnc1 (configuration not stated)	/	2	0	3	/	0.0066	0.004	0.028	0.0074	0.018	0.01
COC(=O)C(CC(C)C)NC(=O)c1cccs1 (configuration not stated)	0.83	0	2	2	-0.11	/	/	/	/	/	/
O=C(CN1C(=O)S/C(=C\C=C\c2ccccc2)C1=O)Nc1ccccc1C(=O)O	-5.9*	/	2	/	0.24	0.0072	0.0067	?	?	0.014*	0.01
